Legend:
Type in all cases: functional
Parameters in all cases: scale not given: the % may be the effect or the level left
[1] = test system: Rattus norvegicus; assay: Hypolipidemic activity in COBBS-CD rat assessed as reduction in serum sterol level at 0.1% administered with chow diet after 5 days relative to control
Outline: (§1)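 Male COBBS-CD rats, four per treated group and eight per control group. The compound was mixed into ground rat chow at 0.1, 0.03 or 0.01% w/w (about 100, 30 and 10 mg/kg). Control chow received only the mixing solvent (methanol-chloroform 1:3 v/v). Food and water were ad libitum for 5 days, then rats were decapitated and blood collected. Serum sterols were measured by an automated method and expressed relative to controls; ± values are SD.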

[2] = test system: Rattus norvegicus; assay: Hypolipidemic activity in COBBS-CD rat assessed as reduction in serum sterol level at 0.03% administered with chow diet after 5 days relative to control; outline: as §1
[3] = test system: Rattus norvegicus; assay: Hypolipidemic activity in COBBS-CD rat assessed as reduction in serum sterol level at 0.01% administered with chow diet after 5 days relative to control; outline: as §1
[4] = test system: Rattus norvegicus; assay: Hypolipidemic activity in COBBS-CD rat assessed as reduction in serum triglyceride level at 0.1% administered with chow diet after 5 days relative to control
Outline: (§2)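 The compound was given in ground chow at 0.1, 0.03 or 0.01% w/w (about 100, 30 and 10 mg/kg) to male COBBS-CD rats (n=4; solvent-chow controls n=8) for 5 days ad libitum. Rats were killed by decapitation and blood collected. Serum triglycerides were assayed by an automated method and compared with controls; ± values are SD.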

[5] = test system: Rattus norvegicus; assay: Hypolipidemic activity in COBBS-CD rat assessed as reduction in serum triglyceride level at 0.03% administered with chow diet after 5 days relative to control; outline: as §2
[6] = test system: Rattus norvegicus; assay: Hypolipidemic activity in COBBS-CD rat assessed as reduction in serum triglyceride level at 0.01% administered with chow diet after 5 days relative to control; outline: as §2

## COC(=O)C(Oc1cc(Cl)c(Cl)c(Cl)c1)c1ccc(Oc2ccc(Cl)cc2)cc1 (configuration not stated)
[1]
  Activity: 30%
[2]
  Activity: -2%
[3]
  Activity: 3%
[4]
  Activity: 55%
[5]
  Activity: 46%
[6]
  Activity: 15%

## COC(=O)C(Oc1ccc(C2CCCCC2)cc1)c1ccc(Oc2ccc(Cl)cc2)cc1 (configuration not stated)
[1]
  Activity: 51%
[2]
  Activity: 21%
[3]
  Activity: 20%
[4]
  Activity: 66%
[5]
  Activity: 47%
[6]
  Activity: 37%

## COC(=O)C(Oc1ccc(Cl)cc1)c1ccc(Oc2ccc(Cl)c3ccccc23)cc1 (configuration not stated)
[1]
  Activity: 23%
[2]
  Activity: 17%
[3]
  Activity: 6%
[4]
  Activity: 38%
[5]
  Activity: 12%
[6]
  Activity: 33%

## COC(=O)C(Oc1cccc(C(F)(F)F)c1)c1ccc(Oc2ccc(Cl)cc2)cc1 (configuration not stated)
[1]
  Activity: 28%
[2]
  Activity: 16%
[3]
  Activity: -6%
[4]
  Activity: 61%
[5]
  Activity: 47%
[6]
  Activity: 18%

## COC(=O)C(Oc1cccc(C(C)(C)C)c1)c1ccc(Oc2ccc(Cl)cc2)cc1 (configuration not stated)
[1]
  Activity: 41%
[2]
  Activity: 20%
[3]
  Activity: 23%
[4]
  Activity: 63%
[5]
  Activity: 49%
[6]
  Activity: 41%

## COC(=O)C(Oc1cc(C)c(Cl)c(C)c1)c1ccc(Oc2ccc(Cl)cc2)cc1 (configuration not stated)
[1]
  Activity: 21%
[2]
  Activity: 22%
[3]
  Activity: 0%
[4]
  Activity: 66%
[5]
  Activity: 49%
[6]
  Activity: 33%

## COC(=O)C(Oc1ccc(C2CCCCC2)cc1)c1ccc(Oc2cccc(C(F)(F)F)c2)cc1 (configuration not stated)
[1]
  Activity: 20%
[2]
  Activity: 18%
[3]
  Activity: 8%
[4]
  Activity: 59%
[5]
  Activity: 34%
[6]
  Activity: 40%

## COC(=O)C(Oc1ccc(Cl)cc1)c1ccc(Oc2ccc(C#N)cc2)cc1 (configuration not stated)
[1]
  Activity: 16%
[2]
  Activity: 19%
[3]
  Activity: 20%
[4]
  Activity: 71%
[5]
  Activity: 60%
[6]
  Activity: 50%

## COC(=O)C(Oc1ccc(C(C)(C)C)cc1Cl)c1ccc(Oc2ccc(Cl)cc2)cc1 (configuration not stated)
[1]
  Activity: 28%
[2]
  Activity: 29%
[3]
  Activity: 17%
[4]
  Activity: 64%
[5]
  Activity: 50%
[6]
  Activity: 25%

## COC(=O)C(Oc1ccc(Cl)cc1)c1ccc(Oc2cccc(C(F)(F)F)c2)cc1 (configuration not stated)
[1]
  Activity: 32%
[2]
  Activity: 31%
[3]
  Activity: 8%
[4]
  Activity: 50%
[5]
  Activity: 47%
[6]
  Activity: 35%

## COC(=O)C(Oc1ccccc1)c1ccc(Oc2ccc(Cl)cc2)cc1 (configuration not stated)
[1]
  Activity: 31%
[2]
  Activity: 18%
[3]
  Activity: 18%
[4]
  Activity: 68%
[5]
  Activity: 67%
[6]
  Activity: 77%

## O=C(O)C(Oc1cccc(C(F)(F)F)c1)c1ccc(Cl)cc1 (configuration not stated) [METAGLIDASEN]
[1]
  Activity: 26%
[2]
  Activity: 14%
[3]
  Activity: 25%
[4]
  Activity: 49%
[5]
  Activity: 10%
[6]
  Activity: 14%

## COC(=O)C(Oc1ccc(C2CCCCC2)cc1)c1ccc(Sc2ccc(Cl)cc2)cc1 (configuration not stated)
[1]
  Activity: 19%
[2]
  Activity: 15%
[3]
  Activity: 14%
[4]
  Activity: 45%
[5]
  Activity: 44%
[6]
  Activity: 33%

## COC(=O)C(Oc1ccc(Cl)c(C)c1)c1ccc(Oc2ccc(Cl)cc2)cc1 (configuration not stated)
[1]
  Activity: 39%
[2]
  Activity: 34%
[3]
  Activity: 34%
[4]
  Activity: 54%
[5]
  Activity: 39%
[6]
  Activity: 28%

## CCOP(=O)(OCC)C(Oc1ccc(Cl)cc1)(C(=O)OC)c1ccc(Oc2ccc(Cl)cc2)cc1 (configuration not stated)
[1]
  Activity: 43%
[2]
  Activity: 27%
[3]
  Activity: 23%
[4]
  Activity: 60%
[5]
  Activity: 44%
[6]
  Activity: 18%

## COC(=O)C(Oc1ccc(F)cc1)c1ccc(Sc2ccc(Cl)cc2)cc1 (configuration not stated)
[1]
  Activity: 22%
[2]
  Activity: 23%
[3]
  Activity: 21%
[4]
  Activity: 36%
[5]
  Activity: 18%
[6]
  Activity: 1%

## COC(=O)C(Oc1ccc(Cl)c2c1CCCC2)c1ccc(Oc2ccc(Cl)cc2)cc1 (configuration not stated)
[1]
  Activity: 25%
[2]
  Activity: 30%
[3]
  Activity: -1%
[4]
  Activity: 54%
[5]
  Activity: 28%
[6]
  Activity: 24%

## COC(=O)C(Oc1ccc(F)cc1)c1ccc(Oc2ccc(C#N)cc2)cc1 (configuration not stated)
[1]
  Activity: 33%
[2]
  Activity: 19%
[3]
  Activity: 13%
[4]
  Activity: 60%
[5]
  Activity: 31%
[6]
  Activity: 38%

## COC(=O)C(Oc1ccc2c(c1)CCC2)c1ccc(Oc2ccc(Cl)cc2)cc1 (configuration not stated)
[1]
  Activity: 25%
[2]
  Activity: 30%
[3]
  Activity: 26%
[4]
  Activity: 52%
[5]
  Activity: 51%
[6]
  Activity: 37%

## CCOC(=O)C(Oc1ccc(Cl)cc1)c1ccc(Oc2ccc(Cl)cc2)cc1 (configuration not stated)
[1]
  Activity: 25%
[2]
  Activity: 25%
[3]
  Activity: 18%
[4]
  Activity: 60%
[5]
  Activity: 51%
[6]
  Activity: 40%

## COC(=O)C(Oc1ccc(C(C)(C)C)cc1)c1ccc(Oc2ccc(C#N)cc2)cc1 (configuration not stated)
[1]
  Activity: 13%
[2]
  Activity: 13%
[3]
  Activity: 16%
[4]
  Activity: 59%
[5]
  Activity: 63%
[6]
  Activity: 69%

## COC(=O)C(Oc1cccc(C(C)(C)C)c1)c1ccc(Oc2ccc(C(C)(C)C)cc2)cc1 (configuration not stated)
[1]
  Activity: 4%
[2]
  Activity: 6%
[3]
  Activity: -5%
[4]
  Activity: 33%
[5]
  Activity: 13%
[6]
  Activity: 21%

## COC(=O)C(Oc1ccc(OCc2ccccc2)cc1)c1ccc(Oc2ccc(Cl)cc2)cc1 (configuration not stated)
[1]
  Activity: 30%
[2]
  Activity: 26%
[3]
  Activity: 13%
[4]
  Activity: 57%
[5]
  Activity: 37%
[6]
  Activity: 29%

## COC(=O)C(Oc1ccc(Cl)cc1)c1ccc(Oc2ccc(S(C)(=O)=O)cc2)cc1 (configuration not stated)
[1]
  Activity: 15%
[2]
  Activity: -1%
[3]
  Activity: 8%
[4]
  Activity: 22%
[5]
  Activity: -11%
[6]
  Activity: 11%

## COC(=O)C(Oc1ccc(Cl)c2ccccc12)c1ccc(Oc2ccc(Cl)cc2)cc1 (configuration not stated)
[1]
  Activity: 11%
[2]
  Activity: -3%
[3]
  Activity: -18%
[4]
  Activity: 32%
[5]
  Activity: -8%
[6]
  Activity: -15%

## COC(=O)C(Oc1ccc(NC(C)=O)cc1)c1ccc(Oc2ccc(Cl)cc2)cc1 (configuration not stated)
[1]
  Activity: -3%
[2]
  Activity: -11%
[3]
  Activity: -4%
[4]
  Activity: 13%
[5]
  Activity: -20%
[6]
  Activity: -9%

## COC(=O)C(Oc1ccc(C23CC4CC(CC(C4)C2)C3)cc1)c1ccc(Oc2ccc(Cl)cc2)cc1 (configuration not stated)
[1]
  Activity: 3%
[2]
  Activity: 16%
[3]
  Activity: 14%
[4]
  Activity: 17%
[5]
  Activity: 29%
[6]
  Activity: 11%

## COC(=O)C(Oc1ccc2ccccc2c1)c1ccc(Oc2ccc(Cl)cc2)cc1 (configuration not stated)
[1]
  Activity: 32%
[2]
  Activity: 15%
[3]
  Activity: 10%
[4]
  Activity: 55%
[5]
  Activity: 44%
[6]
  Activity: 32%

## COC(=O)C(Oc1cccc2ccccc12)c1ccc(Oc2ccc(Cl)cc2)cc1 (configuration not stated)
[1]
  Activity: 4%
[2]
  Activity: 3%
[4]
  Activity: 39%
[5]
  Activity: 36%
